The subject of one experiment is Priestia megaterium. Briefly: Antibacterial activity against Bacillus megaterium at 50 ug. Type of experiment: functional, organism-based. In outline: (§1)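 Agar diffusion assay against bacteria (Bacillus megaterium, Escherichia coli), fungi (Microbotryum violaceum, Eurotium repens, Mycotypha microsporum) and the green microalga Chlorella fusca.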
Another experiment relates to Escherichia coli. Briefly: Antibacterial activity against Escherichia coli at 50 ug. The class given is functional, organism-based. A digest of the protocol: as §1
Another experiment deals with Microbotryum violaceum. Put plainly: Antifungal activity against Microbotryum violaceum at 50 ug. The class given is functional, organism-based. A digest of the protocol: as §1
The test system of experiment [1] is Aspergillus pseudoglaucus. Put plainly: Antifungal activity against Eurotium repens at 50 ug. Type of experiment: functional, organism-based. In outline:
as §1

Another experiment deals with Mycotypha microspora. Put plainly: Antifungal activity against Mycotypha microspora at 50 ug. Type of experiment: functional, organism-based. A digest of the protocol:
as §1

For a further experiment, the system named is [Chlorella] fusca. Briefly: Antialgal activity against 'Chlorella' fusca at 50 ug. The class given is functional, organism-based. To be noted: Scenedesmus fuscus. A digest of the protocol: as §1
The nature of experiment [2]: Cytotoxicity against human HM02 cells. The class given is functional. In outline:
(§2)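 Cytotoxicity run to NCI standards on the human tumour lines HM02 (stomach carcinoma), HepG2 (liver carcinoma) and Huh7 (liver carcinoma with mutated p53).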

The test system of the next experiment is HepG2. Briefly: Cytotoxicity against human HepG2 cells. Type of experiment: functional. In outline:
as §2

A further experiment has as its system Huh-7. Put plainly: Cytotoxicity against human HuH7 cells. The class given is functional. In outline:
as §2

Values after ≈ are worked out from the molar mass of the structure shown. Active and inactive are the calls of the source. The rule behind the calls is not given here.

As for `COc1ccc(Cc2[nH]c(=N)n(C)c2Cc2ccc(O)cc2)cc1`, the outcome (in the experiment on Priestia megaterium; in the experiment with Escherichia coli; with Microbotryum violaceum; in [1]; with Mycotypha microspora; in [Chlorella] fusca) was inactive.

For `COc1ccc(Cc2cn(Cc3ccc(O)cc3)c(=N)n2C)cc1`, the outcome (in the experiment on Priestia megaterium; in the experiment on Escherichia coli; with Microbotryum violaceum; in experiment [1]; with Mycotypha microspora; in experiment [Chlorella] fusca) was inactive.

By GI50 is commonly meant the concentration that inhibits growth by half. Read a high GI50 as lower sensitivity of the cells. For the compound `COc1ccc(Cn2cc(Cc3ccc(OC)c(OC)c3)nc2/N=C2/NC(=O)N(C)C2=O)cc1` [ISONAAMIDINE E], the GI50 is 7 mg/L (≈ 15.1 µM) in experiment [2], 7 mg/L (≈ 15.1 µM) in the experiment on HepG2 and 1.3 mg/L (≈ 2.8 µM) with Huh-7. For the same compound, the outcome (in the experiment with Priestia megaterium; in the experiment on Escherichia coli; in the experiment with Microbotryum violaceum; in experiment [1]; with Mycotypha microspora; in experiment [Chlorella] fusca) was inactive.

As for `COc1ccc(Cn2cc(Cc3ccc(OC)c(OC)c3)nc2N)cc1` [ISONAAMINE C], the GI50 in [2] worked out at 5.3 mg/L (≈ 15 µM); in the experiment with HepG2, 2.2 mg/L (≈ 6.22 µM); in the experiment with Huh-7, 2.1 mg/L (≈ 5.94 µM). Further, the outcome (with Priestia megaterium; with Escherichia coli; with Microbotryum violaceum; in experiment [1]; with Mycotypha microspora; in experiment [Chlorella] fusca) was inactive.

Regarding `COc1ccc(Cc2[nH]c(=N)n(C)c2Cc2cc(O)c(OC)c(O)c2)cc1`, the result (in the experiment with Priestia megaterium; with Escherichia coli; with Microbotryum violaceum; in experiment [1]; with Mycotypha microspora; in [Chlorella] fusca) was inactive.

These data come from ChEMBL document CHEMBL1150617, “New and biologically active imidazole alkaloids from two sponges of the genus Leucetta” (2002).
